According to ChEMBL document CHEMBL4145619, “Computer-Assisted Discovery of Retinoid X Receptor Modulating Natural Products and Isofunctional Mimetics” (J Med Chem, 2018):
Active and inactive are the calls of the source. The rule behind the calls is not given here.

Target: T1, Peroxisome proliferator-activated receptor gamma (Homo sapiens) (UniProt P37231)
T1 sequence (whole entry): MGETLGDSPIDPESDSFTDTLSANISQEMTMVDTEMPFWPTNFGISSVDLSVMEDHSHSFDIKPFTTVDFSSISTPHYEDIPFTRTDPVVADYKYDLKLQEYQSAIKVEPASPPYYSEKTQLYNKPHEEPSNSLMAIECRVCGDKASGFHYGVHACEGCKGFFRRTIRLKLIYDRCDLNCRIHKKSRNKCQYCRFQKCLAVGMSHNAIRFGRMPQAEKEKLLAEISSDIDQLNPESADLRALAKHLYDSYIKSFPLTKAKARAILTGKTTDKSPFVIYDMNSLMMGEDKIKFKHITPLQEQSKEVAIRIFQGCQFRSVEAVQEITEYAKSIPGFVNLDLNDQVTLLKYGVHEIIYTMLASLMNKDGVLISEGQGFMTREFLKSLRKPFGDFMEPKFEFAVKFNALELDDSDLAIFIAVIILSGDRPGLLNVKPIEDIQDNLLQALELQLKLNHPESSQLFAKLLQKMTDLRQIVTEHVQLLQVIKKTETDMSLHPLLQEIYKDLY
Experiment: Transactivation of human Gal4-fused PPARgamma LBD expressed in HEK293T cells at 30 uM after 12 to 14 hrs by dual-glo luciferase assay
Format: cell-based
Outline: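 Single-concentration selectivity profiling in Gal4-hybrid reporter gene assays in HEK293T cells. Each nuclear receptor construct (RAR, PPAR, LXR, FXR, CAR, VDR, PXR, RXR) was tested at 30 μM.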

Activity: inactive
SMILES: CC1=C2[C@H](/C=C(\C)C(=O)O)CC[C@@H](C)[C@H]2CC1 [VALERENIC ACID]
